{"data": "Results collected from several papers", "target": "Ephrin type-A receptor 8 (EPHA8, Homo sapiens, UniProt P29322)", "Residues used in one study (P29322 28-1005)": "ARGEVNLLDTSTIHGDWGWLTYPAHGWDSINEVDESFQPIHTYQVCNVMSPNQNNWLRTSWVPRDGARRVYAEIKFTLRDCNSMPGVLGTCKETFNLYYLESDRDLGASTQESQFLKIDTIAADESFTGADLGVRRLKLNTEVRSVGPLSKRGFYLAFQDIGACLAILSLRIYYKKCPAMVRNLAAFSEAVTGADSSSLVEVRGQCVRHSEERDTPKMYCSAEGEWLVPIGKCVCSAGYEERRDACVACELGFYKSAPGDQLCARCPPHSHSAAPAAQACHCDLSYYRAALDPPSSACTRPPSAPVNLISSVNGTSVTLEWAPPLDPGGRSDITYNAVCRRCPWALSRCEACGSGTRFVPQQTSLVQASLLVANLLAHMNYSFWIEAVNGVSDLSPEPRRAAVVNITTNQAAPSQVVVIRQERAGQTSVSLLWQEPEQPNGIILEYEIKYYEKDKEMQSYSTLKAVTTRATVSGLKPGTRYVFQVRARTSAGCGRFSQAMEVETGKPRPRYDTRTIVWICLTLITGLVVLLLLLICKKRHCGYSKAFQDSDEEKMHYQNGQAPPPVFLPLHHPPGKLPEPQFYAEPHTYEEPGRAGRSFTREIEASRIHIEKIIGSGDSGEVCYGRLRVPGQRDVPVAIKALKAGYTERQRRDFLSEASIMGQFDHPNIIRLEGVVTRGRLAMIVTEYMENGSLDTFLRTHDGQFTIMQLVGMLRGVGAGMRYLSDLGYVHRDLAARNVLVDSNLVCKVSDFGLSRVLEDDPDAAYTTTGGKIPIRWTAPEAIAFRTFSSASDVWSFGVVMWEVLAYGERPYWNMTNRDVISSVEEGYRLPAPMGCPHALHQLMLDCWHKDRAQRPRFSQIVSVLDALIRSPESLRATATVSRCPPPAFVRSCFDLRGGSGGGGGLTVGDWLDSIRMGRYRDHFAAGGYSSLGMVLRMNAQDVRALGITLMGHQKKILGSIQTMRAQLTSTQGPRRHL"}
{"SMILES": "Cc1ccc(NC(=O)c2ccc(C)c(C(F)(F)F)c2)cc1C#Cc1nn(C2CCC(O)CC2)c2ncnc(N)c12 (stereo not drawn)", "effect on": "cell-free assay", "concentration": "10 µM", "measurement": "remaining signal", "result": "2%"}
{"SMILES": "CNC(=O)c1ccc(Nc2ncc(C(F)(F)F)c(NCc3nccnc3N(C)S(C)(=O)=O)n2)cc1", "effect on": "cell-free assay", "technique": "competition with immobilised ligand", "concentration": "0.1 µM", "measurement": "remaining binding", "result": "87%"}
{"SMILES": "Cc1ccc(C(=O)NCc2ccsc2)cc1C#Cc1cn(C(C)C)c2ncnc(N)c12", "effect on": "enzyme activity", "mode": "inhibitor", "concentration": "1 µM", "measurement": "activity vs control", "result": "6%"}
{"SMILES": "COc1cc(-c2cc(-c3ccc(N4CCNCC4)cc3)cnc2C)cc(OC)c1OC", "effect on": "enzyme activity", "mode": "inhibitor", "concentration": "1 µM", "measurement": "inhibition", "result": "10%"}
{"SMILES": "CC(C)(C)c1nc(-c2cccc(NS(=O)(=O)c3c(F)cccc3F)c2F)c(-c2ccnc(N)n2)s1", "effect on": "enzyme activity", "mode": "inhibitor", "technique": "radiometric", "concentration": "1 µM", "measurement": "remaining activity", "result": "105%"}
{"SMILES": "CO[C@H]1CC[C@H](CNc2ccc(S(=O)(=O)NC(=O)c3ccc(N4CCN(CC5=C(c6ccc(Cl)cc6)CC(C)(C)CC5)CC4)cc3Oc3cnc4[nH]ccc4c3)cc2[N+](=O)[O-])CC1", "effect on": "cell-free assay", "technique": "competition with immobilised ligand", "concentration": "1 µM", "measurement": "remaining binding", "result": "84%"}
{"SMILES": "COc1cc2ncnc(Nc3ccc(Oc4ccccc4)cc3C)c2cc1OC", "effect on": "enzyme activity", "mode": "inhibitor", "concentration": "1 µM", "measurement": "inhibition", "result": "21%"}
{"SMILES": "CC/C(=N\\NC(=O)NCc1cccc(O)c1)c1ccc(O)c(C)c1O", "effect on": "enzyme activity", "mode": "inhibitor", "concentration": "0.1 µM", "measurement": "inhibition", "result": "-0.5%"}
{"SMILES": "O=C(NCCCC1CCCCC1)c1ccc(CNC(=O)c2cnn(-c3ccccc3)c2C(F)(F)F)cc1", "effect on": "cell-free assay", "technique": "competition with immobilised ligand", "concentration": "0.1 µM", "measurement": "remaining binding", "result": "95%"}
{"SMILES": "CCCS(=O)(=O)Nc1ccc(F)c(C(=O)c2c[nH]c3ncc(-c4ccc(Cl)cc4)cc23)c1F", "effect on": "enzyme activity", "mode": "inhibitor", "concentration": "1 µM", "measurement": "inhibition", "result": "< 20%"}
{"SMILES": "O=C1Nc2ccc(Cl)cc2C1=Cc1cc(Cl)c(O)c(Cl)c1", "effect on": "cell-free assay", "concentration": "0.5 µM", "measurement": "remaining signal", "result": "91.5%"}
{"SMILES": "CCCOc1ccc(OC)c(F)c1C(=O)c1ccc(C(=O)N[C@@H]2CNC[C@H]2NC(=O)c2ccc3[nH]ncc3c2)cc1", "effect on": "enzyme activity", "mode": "inhibitor", "concentration": "10 µM", "measurement": "remaining activity", "result": "95%"}
{"SMILES": "CCN(CC)CCNC(=O)c1c(C)[nH]c(/C=C2\\C(=O)Nc3ccc(F)cc32)c1C", "effect on": "cell-free assay", "concentration": "0.5 µM", "measurement": "remaining signal", "result": "92.1%"}
{"SMILES": "Cc1ccc(Nc2nccc(N(C)c3ccc4c(C)n(C)nc4c3)n2)cc1S(N)(=O)=O", "effect on": "enzyme activity", "mode": "inhibitor", "concentration": "10 µM", "measurement": "inhibition", "result": "81%"}
{"SMILES": "C[C@H](NC(=O)c1cnc2n1[C@](C)(Cc1ccc(C#N)cc1)C(=O)N2c1cc(Cl)c(F)c(Cl)c1)C(=O)NC1(c2ccccn2)CC1", "effect on": "cell-free assay", "technique": "competition with immobilised ligand", "concentration": "1 µM", "measurement": "remaining binding", "result": "100%"}
{"SMILES": "O=C(Nc1cnn(-c2csc(C(=O)NC3COC3)c2)c1)Nc1ccccc1Cl", "effect on": "enzyme activity", "mode": "inhibitor", "concentration": "5 µM", "measurement": "remaining activity", "result": "103%"}
{"SMILES": "O=C1NC(=O)c2cc(Nc3ccc(F)cc3)c(Nc3ccc(F)cc3)cc21", "effect on": "cell-free assay", "concentration": "0.5 µM", "measurement": "remaining signal", "result": "95.5%"}
{"SMILES": "O=C1CCc2cc(Nc3cc(OC4CCOCC4)c([N+](=O)[O-])cc3Cl)ccc2N1", "effect on": "cell-free assay", "technique": "competition with immobilised ligand", "concentration": "1 µM", "measurement": "remaining binding", "result": "100%"}
{"SMILES": "CNC(=O)c1cc(Oc2ccc(NC(=O)Nc3ccc(Cl)c(C(F)(F)F)c3)cc2)ccn1", "effect on": "enzyme activity", "mode": "inhibitor", "concentration": "0.3 µM", "measurement": "inhibition", "result": "23%"}
{"SMILES": "O=C(NC[C@@H]1[C@H]2CN(C(=O)OCc3cc(C(F)(F)F)cc(C(F)(F)F)c3)C[C@@H]12)c1ccc2[nH]nnc2c1", "effect on": "cell-free assay", "technique": "competition with immobilised ligand", "concentration": "1 µM", "measurement": "remaining binding", "result": "100%"}
{"SMILES": "Cc1cc(NC(=O)c2cccc3cc(-c4cccc5[nH]nc(N)c45)ccc23)ccc1F", "effect on": "enzyme activity", "mode": "inhibitor", "concentration": "0.1 µM", "measurement": "activity vs control", "result": "97%"}
